According to the array DNA melting data of Ke et al. (doi:10.1101/2024.01.08.574731):

How the values were obtained:
[1] = folding enthalpy; higher = less favourable; fluorescence melt of hairpins on a sequencing array, two-state fit; conditions: sodium 0.088 M
How it was run: (§1)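 Folding enthalpy and melting temperature were estimated with bootstrapped two-state fits and combined across four replicates by inverse-variance weighting, with fitted temperatures raised by 9.35 °C to match UV melts. The data were Cy3 fluorescence of library hairpins, with annealed Cy3 and quencher oligos, on a sequenced MiSeq flow cell in 50 mM Na-HEPES pH 8.0, 25 mM NaCl, imaged in 2.5 °C steps up to 60 °C and normalised to pre-quench Cy3 and control constructs.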

[2] = melting temperature; fluorescence melt of hairpins on a sequencing array, two-state fit, raised by 9.35 °C to match UV melts; conditions: sodium 0.088 M
How it was run: as §1

Sequence | folding enthalpy [1] [kcal/mol] | Tm [2] [°C]
GGAGTTGGAAACAGCTTC (.((.((....)).)).) | -37 | 37.1
GGATAAGAAATTATCC ((((((....)))))) | -27.6 | 42.1
GGATAAGGAAACTTATCC (((((((....))))))) | -37.6 | 52.8
GGATACGAAAGTAAATCC ((((((....)))..))) | -19.4 | 35.8
GGATACGAAAGTAATTCC ((((((....)))..))) | -12 | 27.7
GGATACGAAAGTAGGTCC ((((((....)))..))) | -8.27 | 28.4
GGATACGAAAGTATATCC ((((((....)))..))) | -18.3 | 34.5
GGATACGGAAACGTATTC (.(((((....))))).) | -24.8 | 45.2
GGATACTCGAAAGAGTCC (((..(((....)))))) | -11.7 | 32.6
GGATAGGGAAACCTGTCC (((.(((....))).))) | -30.9 | 48.2
GGATATCGAAAGATTCC (((.(((....)))))) | -25.9 | 39.5
GGATATGGAAACATACCC ((.((((....)))).)) | -25.3 | 33.2
GGATATGGAAACATATCC (((((((....))))))) | -47 | 54.7
GGATATGGAAACATATTC (.(((((....))))).) | -22.2 | 36.9
GGATATGGAAACATGTCC (((.(((....))).))) | -30.4 | 45.3
GGATCACGAAAGTGCTCC (((.(((....))).))) | -27.4 | 49.4
GGATCAGCGAAAGCTTCC (((..(((....)))))) | -12.7 | 30.7
GGATCAGGAAACTGGTTC (.(.(((....))).).) | -12.2 | 29.1
GGATCCCGAAAGGGCTCC (((.(((....))).))) | -26.5 | 51.3
GGATCCGAAAGGAAATCC ((((((....)))..))) | -25.9 | 38.2
GGATCCGAAAGGAGATCC ((((((....)))..))) | -24 | 44.8
GGATCCGAAAGGAGTTCC ((((((....)))..))) | -14.8 | 32.8
GGATCCGAAAGGATTTCC ((((((....)))..))) | -13.7 | 37.4

Sequence | folding enthalpy [1] [kcal/mol] | Tm [2] [°C]
GGATCCGGAAACGAATCC ((((.((....)).)))) | -29 | 41.8
GGATCCGGAAACGGATTC (.(((((....))))).) | -15.7 | 52
GGATCGACGAAAGTCTCC (((..(((....)))))) | -10.6 | 27.9
GGATCGGAAACGATCC ((((((....)))))) | -28.6 | 66.2
GGATCGGGAAACCGACCC ((.((((....)))).)) | -31.8 | 47.7
GGATCGGGAAACCGGTTC (.(.(((....))).).) | -20.1 | 38.2
GGATCGGGAAACTGATCC (((((.(....).))))) | -39.1 | 52.4
GGATCGTCGAAAGACTCC (((..(((....)))))) | -11.8 | 28.9
GGATCTCGAAAGAGGTCC (((.(((....))).))) | -41.4 | 57.3
GGATCTCGAAAGAGTTCC (((.(((....))).))) | -27.5 | 46.1
GGATCTGGAAACGGATCC (((((.(....).))))) | -38.4 | 51.6
GGATGACGAAAGTCTCC (((.(((....)))))) | -20 | 48.6
GGATGAGAAATCATCC ((((((....)))))) | -42.4 | 52.9
GGATGCCCGAAAGGGTCC (((..(((....)))))) | -11 | 33.2
GGATGCGAAAGCACCTCC ((((((....)))..))) | -14.4 | 54.6
GGATGCGAAAGCACTTCC ((((((....)))..))) | -17.4 | 42.2
GGATGCGAAAGCAGTCC ((((((....))).))) | -22.3 | 52.4
GGATGGGCGAAAGCCTCC (((..(((....)))))) | -11.3 | 36.9
GGATGGGGAAACCCATTC (.(((((....))))).) | -22 | 47.5
GGATGTGGAAACACACCC ((.((((....)))).)) | -27 | 44.3
GGATTACCGAAAGGTTCC (((..(((....)))))) | -13.5 | 30.8
GGATTACGAAAGTAGTCC (((.(((....))).))) | -37.5 | 50.9
GGATTAGGAAACTAACCC ((.((((....)))).)) | -17.3 | 30.1

Sequence | folding enthalpy [1] [kcal/mol] | Tm [2] [°C]
GGATTCCGAAAGGAGTCC (((.(((....))).))) | -41.6 | 55.6
GGATTCGAAAGAATATCC ((((((....)))..))) | -9.96 | 30.3
GGATTCGAAAGAATCC ((((((....)))))) | -37.9 | 62.9
GGATTCGAAAGAATTCC ((((((....))).))) | -20.4 | 42.6
GGATTCGGAAACGAACCC ((.((((....)))).)) | -25.6 | 45.6
GGATTCGGAAACGAATCC (((((((....))))))) | -35.8 | 67.1
GGATTCGGAAACGAGTCC (((.(((....))).))) | -35.7 | 51.1
GGATTTCGAAAGAATTCC (((.(((....))).))) | -31.1 | 42
GGATTTGCGAAAGCATCC (((..(((....)))))) | -16.4 | 38.9
GGCAAAGGAAACTCTGCC ((((.((....)).)))) | -32.1 | 36.2
GGCAACCGAAAGGTGCC (((.(((....)))))) | -33.6 | 66.4
GGCAACGAAAGTTAGCC ((((((....))).))) | -37.5 | 53.9
GGCAACGAAAGTTCAGCC ((((((....)))..))) | -24.4 | 41.1
GGCAACGAAAGTTCCGCC ((((((....)))..))) | -21.4 | 48.4
GGCAACGAAAGTTTCGCC ((((((....)))..))) | -19 | 41.8
GGCAACGAAAGTTTGCC ((((((....))).))) | -45.8 | 56.4
GGCAACGGAAACGCTGCC ((((.((....)).)))) | -41.8 | 53.6
GGCAACGGAAACGTCACC ((..(((....)))..)) | -13.9 | 26
GGCAACGGAAACGTTACC ((.((((....)))).)) | -29.8 | 45.1
GGCAATCGAAAGATGGCC (((.(((....))).))) | -41.9 | 57.8
GGCAATGGAAACATTGCC (((((((....))))))) | -42.1 | 67
GGCAATGGAAACGTTGCC (((((.(....).))))) | -56.8 | 54.5
GGCAATGGAAACGTTGTC (.(((.(....).))).) | -25.9 | 35.8

Sequence | folding enthalpy [1] [kcal/mol] | Tm [2] [°C]
GGCACAGAAATGTGCC ((((((....)))))) | -35.9 | 66.5
GGCACAGGAAACCATGCC ((((..(....)..)))) | -16.3 | 36.1
GGCACAGGAAACTACGCC (((..((....))..))) | -29.9 | 39.8
GGCACCCGAAAGGGCGCC (((.(((....))).))) | -31.7 | 69
GGCACCGAAAGGTGAGCC ((((((....)))..))) | -13.3 | 52.6
GGCACCGAAAGGTTGGCC ((((((....)))..))) | -28.1 | 53.3
GGCACCGCGAAAGCGGCC (((..(((....)))))) | -8.53 | 40
GGCACCGGAAACAGTGCC (((((.(....).))))) | -30.9 | 53.9
GGCACCGGAAACGGTGTC (.(((((....))))).) | -24.8 | 59.9
GGCACGGGAAACCACGCC (((..((....))..))) | -28.8 | 46.2
GGCACGGGAAACCGCGCC (((.(((....))).))) | -44.1 | 63.5
GGCACGGGAAACTGTGCC (((((.(....).))))) | -41.4 | 62.2
GGCACTTCGAAAGAAGCC (((..(((....)))))) | -9.16 | 32.2
GGCAGACGAAAGTCAGCC (((.(((....))).))) | -32.8 | 64.4
GGCAGACGAAAGTCCGCC (((.(((....))).))) | -39.2 | 60.2
GGCAGAGGAAACTCCGCC (((.(((....))).))) | -28.1 | 47.5
GGCAGAGGAAACTCTGCC (((((((....))))))) | -40.2 | 67.6
GGCAGCGAAAGCTCAGCC ((((((....)))..))) | -18.4 | 51
GGCAGCGAAAGCTCGCC ((((((....))).))) | -22.5 | 61.4
GGCAGCGAAAGCTCTGCC ((((((....)))..))) | -24.5 | 52.4
GGCAGCGAAAGCTGAGCC ((((((....)))..))) | -14.1 | 51.9
GGCAGCGAAAGCTTTGCC ((((((....)))..))) | -18.1 | 51.6
